This is a sample that favours compounds with a hit; in the whole collection about 3% have one here.
MPTP block – inhibitors of mitochondrial permeability transition pore. isolated mouse mitochondria, Ca2+ swelling absorbance, 30 min. inhibition, % at 10 µM. 360,000 compounds, 1.4% hits;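 active means inhibition of 50% or more, scaled per plate between neutral and stimulator controls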
Apaf-1 inh – human Apaf-1 inhibition | O14727 | reconstituted apoptosome caspase-3 activity, DEVD-Rh110 fluorescence | inhibition, % at 20 µM | 330,000 compounds, 0.71% hits | AID 489030; active means inhibition of at least 40% at 20 µM
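Assay system: Apoptosome proteins | Medium: pH 7.5 Hepes buffer with CHAPS, BSA, DTT | Also added: Cytochrome c and DEVD-Rh110 substrate | Times: 30 min plus 50 min, RT | Detection: Rhodamine 110 fluorescence at Ex 480/Em 540 nm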
UBC13 polyUb – blocks human UBC13 polyubiquitin chain formation; inhibition, % at 20 µM; P61088; TR-FRET; AID 485273; 330,000 compounds, 0.47% hits; in the data active means inhibition above about 45%, passing the limit was not always enough
Target sequence (P61088 whole entry, looked up): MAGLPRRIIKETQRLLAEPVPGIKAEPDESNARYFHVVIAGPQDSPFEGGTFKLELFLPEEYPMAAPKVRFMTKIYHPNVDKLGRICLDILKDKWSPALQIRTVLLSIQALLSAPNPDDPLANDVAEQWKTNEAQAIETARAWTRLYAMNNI
hiPSC survival – hiPSC single-cell survival enhancement | ATPlite luminescence; 100% = ROCK inhibitor wells, 0% = DMSO | survival enhancement, % at 20 µM | 360,000 compounds, 0.044% hits; in the data active means survival enhancement above about 18%;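 further: cells exposed to compounds for 16 hours before the ATP read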
MIN6 prolif – induces beta-cell replication in MIN6 cells; MIN6 cells proliferation, ATPlite luminescence, 48 h; cells starved in 0.2% serum; 100% = growth in 10% serum; proliferation, % at 10 µM; 330,000 compounds, 0.29% hits; AID 2380;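 active means compounds whose signal lies at least 3.5 SD above the mean of all wells on their plate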
Exocytosis inh – blocks lytic granule exocytosis. TALL-104 LAMP-1 surface exposure, flow cytometry; cells stimulated with thapsigargin and PMA. inhibition, % at 10 µM. 360,000 compounds, 0.66% hits;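 active means inhibition above about 55%, limit read from the data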
A number is an active result; 0 = inactive; - = no result given.

SMILES | MPTP block | Apaf-1 inh | UBC13 polyUb | hiPSC survival | MIN6 prolif | Exocytosis inh
O=S(=O)(NNc1nccc(C(F)(F)F)n1)c1cccc(Cl)c1Cl | 0 | 0 | 0 | 0 | 0 | 83
Oc1cccnc1SCc1ccccc1 | 0 | 0 | 0 | 0 | 0 | 0
COC1=C(N)C(=O)c2nc(-c3nc(C(=O)O)c(C)c(-c4ccc(OC)c(OC)c4O)c3N)ccc2C1=O | - | 84 | 0 | - | 0 | -
O=C1C(Cl)=C(Nc2ccc(O)cc2)C(=O)c2ccccc21 | 0 | 0 | 0 | 0 | 0 | 70
N#C/C(=C/c1ccc(N2CCOCC2)o1)c1ccc(Br)cc1 | 0 | 0 | 0 | 0 | 0 | 67
Cc1ccc(C)c(NC(=O)CN(C)C(=O)Cn2c(=O)oc3ccccc32)c1 | 0 | 0 | 0 | 0 | 0 | 0
O=C(Cn1c(=O)oc2ccccc21)Nc1ccc(Br)cc1 | 0 | 0 | 0 | 0 | 0 | 0
Cc1c(CCC(=O)NCCCn2ccnc2)c(=O)oc2c(C)c3oc4c(c3cc12)CCCC4 | 0 | 0 | 53 | 0 | 0 | 0
CCN1/C(=N\N)c2cccc3cccc1c23 | 0 | 0 | 0 | 0 | 0 | 95
CN(CC(=O)Nc1ccc(Cl)c(C(F)(F)F)c1)C(=O)c1ccc2c(c1)NC(=O)CS2 | 0 | 0 | 0 | 0 | 0 | 0
CCOC(=O)c1c(C)[nH]c(C(=O)NCC(c2ccco2)N2CCCCC2)c1C (configuration not stated) | 0 | 0 | 0 | 0 | 0 | 0
COc1ccc(C(=O)N2CCCC(CCC(=O)NCc3ccccc3F)C2)c(OC)n1 (configuration not stated) | 0 | 0 | 0 | 0 | 0 | 0
C#CCOCCOCCOCCNc1nc(N2CCN(C(=O)[C@H]([C@@H](C)CC)n3cc([C@@H](N)Cc4ccc(O)cc4)nn3)CC2)nc(N2CCN(C(=O)[C@H](CCCCN)n3cc([C@@H](N)CC(C)C)nn3)CC2)n1 | - | 0 | 97 | - | 0 | -
C#CCOCCOCCOCCNc1nc(N2CCN(C(=O)CCCCCCCCCCNC(=O)[C@H](CCCCN)n3cc(C[C@@H](C)CC)nn3)CC2)nc(N2CCN(C(=O)CCCCCCCCCCNC(=O)[C@@H]([C@H](C)O)n3cc(C)nn3)CC2)n1 | 0 | 58 | 118 | 0 | 0 | 97
Cc1ccc(OC(=O)NC2CCS(=O)(=O)C2)cc1C (configuration not stated) | 0 | 0 | 0 | 0 | 0 | 0
COc1ccccc1CNc1nc(Nc2ccccc2-n2cccn2)c2sccc2n1 | 0 | - | - | 0 | - | 0
O=C(N/N=C/c1ccncc1)c1ccccc1OCc1ccc(Br)cc1 | 0 | 0 | 0 | 0 | 0 | 83
COc1ccc(C(=O)Nc2ccc(-c3ccc(C)o3)cc2)cc1S(=O)(=O)N1CCOCC1 | 0 | 0 | 0 | 0 | 0 | 72
N#CC(C#N)=c1ccc2c(c1)N1C3=C(CCCC3)CC3CCCCC31N=2 (configuration not stated) | 0 | 0 | 0 | 0 | 0 | 64
O=C(NCCCO)Nc1ccc2nc(-c3ccco3)c(-c3ccco3)nc2c1 | - | 57 | 0 | - | 0 | -
CCc1nn(CCCC(=O)NCc2ccccc2Br)c(=O)c2cc3occc3n12 | 0 | 46 | 0 | 0 | 0 | 0
Cc1cc(N2CCN(C)CC2)nc2ccc(NC(=S)NCCN3CCc4ccccc4C3)cc12 | 0 | 0 | 0 | 0 | 0 | 0
COc1ccc(CCNC(=O)CCNC(=O)N2CC(=O)Nc3ccccc32)cc1 | 0 | 0 | 0 | 0 | 0 | 0
O=[N+]([O-])c1ccc(-c2ccc(C=Nc3cccc4ccccc34)o2)cc1 | 0 | 46 | 0 | 0 | 0 | 0
C[C@H]1CN([C@@H](C)CO)C(=O)CCCn2nncc2CO[C@@H]1CN(C)Cc1ccncc1 | 0 | - | - | 0 | - | 0
SMILES | MPTP block | Apaf-1 inh | UBC13 polyUb | hiPSC survival | MIN6 prolif | Exocytosis inh
CCn1c(Cl)c(C=O)s/c1=N\S(=O)(=O)c1ccccc1 | 0 | 0 | 0 | 44 | 0 | 0
Cc1ccc(O)c(NC(=O)c2onc(C)c2Cl)c1 | 0 | 0 | 0 | 0 | 0 | 0
C=CCn1c(N)c(C(=O)OCCC)c2nc3ccccc3nc21 | 0 | 0 | 0 | 0 | 0 | 0
CCN1CCN(CCCNC(=O)c2ccc(/C=C3/Oc4ccccc4N(Cc4cccc(C)c4)C3=O)cc2)CC1 | 0 | 47 | 64 | 0 | 0 | 0
COc1nc(N)nc(NC(=O)c2cccs2)c1N=O | 0 | 0 | 0 | 0 | 0 | 105
N#Cc1ccsc1NC(=O)C1CCN(S(=O)(=O)c2cccs2)CC1 | 0 | 0 | 0 | 0 | 0 | 0
CC(=O)Nc1ccc(NC(=O)CC2Nc3cccc4cccc(c34)NC2=O)cc1 (configuration not stated) | 0 | 96 | 0 | 0 | 0 | 0
COc1cccc(CN2c3ccc(Br)cc3C(=O)CS2(=O)=O)c1 | 0 | 0 | 0 | 0 | 0 | 0
CS(=O)(=O)N(Cc1cc2ccccc2[nH]c1=O)C1CCCCC1 | 0 | 0 | 0 | 27 | 0 | 0
